Measurements reported in ChEMBL document CHEMBL1145820, “Design, synthesis, and evaluation of novel boronic-chalcone derivatives as antitumor agents” (J Med Chem, 2003).
pIC50: −log10 of the molar value.

What was measured:
Format in all cases: functional, cell-based
[1] = test system: MCF-12A; assay: Inhibitory activity against MCF-12A human breast cell line
[2] = test system: MCF7; assay: Inhibitory activity against Wt-MCF7 human breast cell line
How it was run: (§1)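 Cells kept in DMEM with 5% FBS, 2 mM glutamine and penicillin/streptomycin at 37 °C, 5% CO2. Cells plated and attached for 24 h, then exposed to 0.5-100 µM compound (10 mM DMSO stocks) for 96 h in quadruplicate wells. MTT (1 mg/mL, serum-free medium) was added for 4 h, formazan dissolved in DMSO:ethanol 1:1, and A540 read. IC50 taken from log plots of percent of control; two runs.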

[3] = test system: MCF-10A; assay: Inhibitory activity against MCF-10A human breast cell line
[4] = test system: MDA-MB-435; assay: Inhibitory activity against MDA-MB-435 human breast cell line
How it was run: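 Cells kept in IMEM with 5% FBS and 2 mM glutamine at 37 °C, 5% CO2. After 24 h attachment, cells were exposed in quadruplicate wells to 0.5-100 µM compound (10 mM DMSO stocks) for 96 h. Read-out was MTT (1 mg/mL, 4 h), with formazan dissolved in DMSO:ethanol and absorbance at 540 nm. IC50 came from log plots of percent of control vs concentration; assayed twice.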

[5] = test system: MDA-MB-231; assay: Inhibitory activity against MDA-MB-231 human breast cell line; how it was run: as §1

Row | pIC50 [1] | pIC50 [2] | pIC50 [4] | pIC50 [5] | SMILES | pIC50 [3]
1 | 4.52 | 5.15 | 5.35 | 5.10 | O=C(/C=C/c1ccc(I)cc1)c1ccc(O)cc1 | 4.82
2 | 4.42 | 5.05 | 4.74 | 4.36 | O=C(O)COc1ccc(C(=O)/C=C/c2ccc(I)cc2)cc1 | 4.36
3 | 4.96 | 5.30 | 5.46 | 5.02 | O=C(/C=C/c1ccc(Cl)c(Cl)c1)c1ccc(B(O)O)cc1 | 4.74
4 | 4.82 | 5.26 | 5.40 | 5.10 | O=C(/C=C/c1ccc(B(O)O)cc1)c1ccc(Cl)c(Cl)c1 | 4.74
5 | 4.42 | 5.07 | 5.06 | 5.02 | O=C(/C=C/c1ccc(F)c(Br)c1)c1ccc(B(O)O)cc1 | 4.77
6 | 4.42 | 5.05 | 4.82 | 4.82 | O=C(/C=C/c1ccccc1)c1ccc[nH]1 | 4.20
7 | 4.22 | 4.72 | 4.82 | 4.64 | O=C(/C=C/c1ccc(B(O)O)cc1)c1ccc[nH]1 | 4.42
8 | 4.20 | 5.15 | 5.00 | 5.06 | O=C(/C=C/c1ccc(I)cc1)c1ccc(B(O)O)cc1 | 4.12
9 | 4.82 | 4.89 | 5.05 | 5.05 | O=C(O)COc1ccc(C(=O)/C=C/c2ccc(Cl)c(Cl)c2)cc1 | 4.89
10 | 4.66 | 5.22 | 4.80 | 5.07 | O=C(/C=C/c1ccc(F)c(Cl)c1)c1ccc(B(O)O)cc1 | 4.60
11 | 4.41 | 5.11 | 5.06 | 5.06 | O=C(/C=C/c1ccc(F)c(F)c1)c1ccc(B(O)O)cc1 | 4.74
12 | 4.55 | 4.82 | 4.89 | 4.74 | O=C(O)COc1ccc(/C=C/C(=O)c2ccc(Cl)c(Cl)c2)cc1 | 4.92

Row | SMILES | pIC50 [1] | pIC50 [2] | pIC50 [4] | pIC50 [5] | pIC50 [3]
13 | O=C(/C=C/c1ccc(I)cc1)c1ccc(OCB(O)O)cc1 | 4.00 | 5.02 | 4.74 | 4.96 | 4.42
